{"data": "Measurements collected from several papers", "target": "Serine/threonine-protein kinase 35 (STK35, Homo sapiens, UniProt Q8TDR2)", "note": "Lines come from different studies, so protocols differ."}
{"SMILES": "COc1cc(-c2cn(C3CCc4c(F)cccc4N(CC(F)(F)F)C3=O)nn2)ccc1-n1cnc(C)c1 (stereo not shown)", "effect on": "cell-free assay", "technique": "competition with immobilised ligand", "tested at": "1 µM", "remaining binding [%]": 100}
{"SMILES": "CN(C)c1nccc(-c2cnn3ncccc23)n1", "effect on": "binding", "tested at": "1 µM", "remaining binding [%]": 100}
{"SMILES": "COc1cnc(Nc2cccc(S(N)(=O)=O)c2)nc1N1CCN(c2ccccc2)C(=O)C1", "effect on": "binding", "technique": "competition with immobilised ligand", "tested at": "1 µM", "remaining binding [%]": 100}
{"SMILES": "c1cncc(-c2cccc(Nc3nccc(NC4CCCCC4)n3)c2)c1", "effect on": "binding", "technique": "competition with immobilised ligand", "tested at": "10 µM", "remaining binding [%]": 86}
{"SMILES": "CCC(=O)N[C@H]1CC[C@@H](C(=O)N(C)c2ccc(-c3nc4ccccc4o3)cc2)C1", "effect on": "cell-free assay", "technique": "competition with immobilised ligand", "tested at": "1 µM", "remaining binding [%]": 88}
{"SMILES": "Cc1cnc(Nc2ccc(C(=O)N3CCC(N4CCCC4)CC3)cc2)nc1-c1cc2ccccc2s1", "effect on": "binding", "technique": "competition with immobilised ligand", "tested at": "1 µM", "remaining binding [%]": 79}
{"SMILES": "C[C@@H](c1ccc(-n2cnc3c(N)ncnc32)cc1)N1CCc2nn(C)c(Cc3ccccc3)c2C1=O", "effect on": "binding", "technique": "competition with immobilised ligand", "tested at": "0.1 µM", "remaining binding [%]": 83}
{"SMILES": "CN(C(=O)c1ccccc1)c1cc(N(C)c2ccc3c(c2)CCc2ccc(C(=O)NCCN4CCOCC4)cc2C3=O)ccc1F", "effect on": "cell-free assay", "technique": "competition with immobilised ligand", "tested at": "1 µM", "remaining binding [%]": 100}
{"SMILES": "F[C@@H]1CCN(c2nccc(-c3cnn4ncccc34)n2)C1", "effect on": "binding", "tested at": "1 µM", "remaining binding [%]": 100}
{"SMILES": "FC(F)(F)Oc1cccc(-c2cnc3ccc(-c4ccncc4)nn23)c1", "effect on": "binding", "technique": "competition with immobilised ligand", "tested at": "5 µM", "remaining binding [%]": 100}
{"SMILES": "NS(=O)(=O)c1cc(NC(=O)C2(c3ccccc3Cl)CC2)ccc1Oc1cccc(Cl)c1", "effect on": "cell-free assay", "technique": "competition with immobilised ligand", "tested at": "1 µM", "remaining binding [%]": 94}
{"SMILES": "O=C(NCCCN1CCOCC1)c1ccc(Nc2ncc(Cl)c(-c3ccc(Cl)s3)n2)cc1", "effect on": "binding", "technique": "competition with immobilised ligand", "tested at": "1 µM", "remaining binding [%]": 100}
{"SMILES": "O=C(Nc1c[nH]nc1C(=O)NC1CCNCC1)c1cc(F)cc(F)c1", "effect on": "binding", "technique": "competition with immobilised ligand", "tested at": "1 µM", "remaining binding [%]": 100}
{"SMILES": "CCN1CCN(Cc2ccc(C(=O)Nc3ccc(C)c(Oc4ccc5c(c4)CC(=O)N5)c3)cc2C(F)(F)F)CC1", "effect on": "binding", "technique": "competition with immobilised ligand", "tested at": "1 µM", "remaining binding [%]": 72}
{"SMILES": "N[C@H]1CCN(c2nccc(-c3cnn4ncccc34)n2)C1", "effect on": "binding", "tested at": "1 µM", "remaining binding [%]": 89}
{"SMILES": "CCOC(=O)c1cc2cc(-c3cc(C(=O)NCc4ccc(C(=O)O)cc4)nn3C)ccc2[nH]1", "effect on": "cell-free assay", "technique": "competition with immobilised ligand", "tested at": "0.1 µM", "remaining binding [%]": 94}
{"SMILES": "CN(C)c1ncc(F)c(-c2cnn3ncccc23)n1", "effect on": "binding", "tested at": "1 µM", "remaining binding [%]": 100}
{"SMILES": "O=C(c1ccc(Nc2ncc(Cl)c(-c3cc4ccccc4s3)n2)cc1)N1CCC(N2CCCC2)CC1", "effect on": "binding", "technique": "competition with immobilised ligand", "tested at": "1 µM", "remaining binding [%]": 67}
{"SMILES": "C[C@@H]1CCN(c2nccc(-c3cnn4ncccc34)n2)C1", "effect on": "binding", "tested at": "1 µM", "remaining binding [%]": 72}
{"SMILES": "Nc1ncc2c(n1)-c1c([nH]c3ccc(C#CC4CC4)cc13)CCCC2", "effect on": "binding", "technique": "competition with immobilised ligand", "tested at": "1 µM", "remaining binding [%]": 100}
{"SMILES": "COc1ccc2cc(OCC3(C(=O)O)CN(C(=O)c4ccc(F)cc4)C3)ccc2c1", "effect on": "cell-free assay", "technique": "competition with immobilised ligand", "tested at": "1 µM", "remaining binding [%]": 100}
{"SMILES": "c1cnn2ncc(-c3ccnc(N4CCC45COC5)n3)c2c1", "effect on": "binding", "tested at": "1 µM", "remaining binding [%]": 100}
